Experiments:
[1] = folding enthalpy; higher = less favourable; fluorescence melt of hairpins on a sequencing array, two-state fit; conditions: sodium 0.088 M
Outline: (§1)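 Bootstrapped two-state fits yielded melting temperature and folding enthalpy for library hairpins. Cy3 fluorescence, with annealed Cy3 and quencher oligos, was imaged on a sequenced MiSeq flow cell in 50 mM Na-HEPES pH 8.0, 25 mM NaCl in 2.5 °C steps up to 60 °C, and normalised to pre-quench Cy3 and to control constructs. Four replicates were combined by inverse variance, and fitted temperatures were raised by 9.35 °C to match UV melts.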

[2] = melting temperature; fluorescence melt of hairpins on a sequencing array, two-state fit, raised by 9.35 °C to match UV melts; conditions: sodium 0.088 M
Outline: as §1

With GTCGTACGAAAGTAGGAC (((.(((....))).))) the folding enthalpy [1] was -39.7 kcal/mol and the Tm [2] was 53.7 °C.
For GTCGTAGGAAACTACGAC (((((((....))))))), the folding enthalpy [1] was -43.6 kcal/mol and the Tm [2] was 63.3 °C.
GTCGTAGGAAACTACGGC (.(((((....))))).) showed a folding enthalpy [1] of -36.3 kcal/mol and a Tm [2] of 52.8 °C.
Work on GTCGTCACGAAAGTGGAC (((..(((....)))))) yielded a folding enthalpy [1] of -13.3 kcal/mol and a Tm [2] of 37.5 °C.
GTCGTCCGAAAGGAGGAC (((.(((....))).))) gave a folding enthalpy [1] of -40.2 kcal/mol and a Tm [2] of 62 °C.
GTCGTCGAAAGACGTGAC ((((((....)))..))) gave a folding enthalpy [1] of -10.8 kcal/mol and a Tm [2] of 39.6 °C.
With GTCGTCGGAAACAACGAC (((((.(....).))))) the folding enthalpy [1] was -38 kcal/mol and the Tm [2] was 48.3 °C.
With GTCGTCGGAAACGGCGAC ((((.((....)).)))) the folding enthalpy [1] was -41.9 kcal/mol and the Tm [2] was 62.3 °C.
For GTCGTGCGAAAGCATGAC (((.(((....))).))), the folding enthalpy [1] was -34.8 kcal/mol and the Tm [2] was 66.3 °C.
Work on GTCGTGGGAAACCACGGC (.(((((....))))).) yielded a folding enthalpy [1] of -40.4 kcal/mol and a Tm [2] of 59.9 °C.
With GTCGTGGGAAACCGCGAC ((((.((....)).)))) the folding enthalpy [1] was -48.7 kcal/mol and the Tm [2] was 60.8 °C.
GTCGTTCGAAAGAAGAC (((.(((....)))))) showed a folding enthalpy [1] of -21.2 kcal/mol and a Tm [2] of 35.6 °C.
With GTCTAACGAAAGTTCGAC (((.(((....))).))) the folding enthalpy [1] was -28.3 kcal/mol and the Tm [2] was 43.2 °C.
For GTCTAAGGAAACCTAGAC (((((.(....).))))), the folding enthalpy [1] was -25.8 kcal/mol and the Tm [2] was 34.3 °C.
With GTCTACCGAAAGGTGAC (((.(((....)))))) the folding enthalpy [1] was -23.8 kcal/mol and the Tm [2] was 50.3 °C.
In the case of GTCTACGAAAGTAAGGAC ((((((....)))..))), the folding enthalpy [1] is reported as -19.5 kcal/mol and the Tm [2] is reported as 31.2 °C.
GTCTACGAAAGTACGAC ((((((....))).))) gave a folding enthalpy [1] of -22.8 kcal/mol and a Tm [2] of 38.1 °C.
Sequence GTCTACGAAAGTATGGAC ((((((....)))..))) has a folding enthalpy [1] of -16.3 kcal/mol and a Tm [2] of 31.3 °C.
For GTCTACGGAAACGTAGAC (((((((....))))))), the folding enthalpy [1] was -46.2 kcal/mol and the Tm [2] was 61 °C.
With GTCTACTCGAAAGAGGAC (((..(((....)))))) the folding enthalpy [1] was -14.4 kcal/mol and the Tm [2] was 32.1 °C.
GTCTAGCGAAAGCTGGAC (((.(((....))).))) gave a folding enthalpy [1] of -33.7 kcal/mol and a Tm [2] of 61.6 °C.
Work on GTCTAGCGAAAGCTTGAC (((.(((....))).))) yielded a folding enthalpy [1] of -28.7 kcal/mol and a Tm [2] of 54.2 °C.
For GTCTAGGGAAACCCAGAC ((((.((....)).)))), the folding enthalpy [1] was -30.1 kcal/mol and the Tm [2] was 40.9 °C.
In the case of GTCTAGGGAAACCTAGGC (.(((((....))))).), the folding enthalpy [1] is reported as -24.7 kcal/mol and the Tm [2] is reported as 46.2 °C.
GTCTATCCGAAAGGAGAC (((..(((....)))))) gave a folding enthalpy [1] of -16.5 kcal/mol and a Tm [2] of 31.8 °C.
Work on GTCTATGAAAATAGAC ((((((....)))))) yielded a folding enthalpy [1] of -32.8 kcal/mol and a Tm [2] of 49.5 °C.
GTCTCAGGAAACTAAGAC ((((.((....)).)))) showed a folding enthalpy [1] of -11.5 kcal/mol and a Tm [2] of 24.2 °C.
Work on GTCTCAGGAAACTGAGGC (.(((((....))))).) yielded a folding enthalpy [1] of -37.3 kcal/mol and a Tm [2] of 51.1 °C.
For GTCTCCCGAAAGGGCGAC (((.(((....))).))), the folding enthalpy [1] was -30.8 kcal/mol and the Tm [2] was 53.2 °C.
GTCTCCGAAAGGAATGAC ((((((....)))..))) gave a folding enthalpy [1] of -20.7 kcal/mol and a Tm [2] of 35.2 °C.
GTCTCCGAAAGGACGGAC ((((((....)))..))) gave a folding enthalpy [1] of -15.7 kcal/mol and a Tm [2] of 35.7 °C.
GTCTCCGAAAGGAGGGAC ((((((....)))..))) showed a folding enthalpy [1] of -9.56 kcal/mol and a Tm [2] of 41.7 °C.
In the case of GTCTCCGAAAGGATGAC ((((((....))).))), the folding enthalpy [1] is reported as -25.6 kcal/mol and the Tm [2] is reported as 48.5 °C.
In the case of GTCTCCGGAAACAGAGAC (((((.(....).))))), the folding enthalpy [1] is reported as -25.8 kcal/mol and the Tm [2] is reported as 38.3 °C.
For GTCTCCTCGAAAGAGGAC (((..(((....)))))), the folding enthalpy [1] was -9.88 kcal/mol and the Tm [2] was 32 °C.
GTCTCGACGAAAGTCGAC (((..(((....)))))) gave a folding enthalpy [1] of -8.21 kcal/mol and a Tm [2] of 35.1 °C.
Work on GTCTCGCGAAAGCGCGAC (((.(((....))).))) yielded a folding enthalpy [1] of -27.7 kcal/mol and a Tm [2] of 53 °C.
In the case of GTCTCGCGAAAGCGGAC (((.(((....)))))), the folding enthalpy [1] is reported as -16.9 kcal/mol and the Tm [2] is reported as 53.7 °C.
With GTCTCGGAAACGAGAC ((((((....)))))) the folding enthalpy [1] was -44.5 kcal/mol and the Tm [2] was 64.8 °C.
Sequence GTCTCGGGAAACCGAAAC ((.((((....)))).)) has a folding enthalpy [1] of -15.4 kcal/mol and a Tm [2] of 34.7 °C.
Work on GTCTCTCCGAAAGGAGAC (((..(((....)))))) yielded a folding enthalpy [1] of -9.6 kcal/mol and a Tm [2] of 35.8 °C.
GTCTCTCGAAAGAGGAC (((.(((....)))))) gave a folding enthalpy [1] of -24.2 kcal/mol and a Tm [2] of 45.1 °C.
In the case of GTCTCTCGAAAGAGGGAC (((.(((....))).))), the folding enthalpy [1] is reported as -36.1 kcal/mol and the Tm [2] is reported as 55.5 °C.
In the case of GTCTGACCGAAAGGTGAC (((..(((....)))))), the folding enthalpy [1] is reported as -19.3 kcal/mol and the Tm [2] is reported as 38.9 °C.
For GTCTGACGAAAGTCTGAC (((.(((....))).))), the folding enthalpy [1] was -34 kcal/mol and the Tm [2] was 57.2 °C.
With GTCTGAGCGAAAGCTGAC (((..(((....)))))) the folding enthalpy [1] was -17.6 kcal/mol and the Tm [2] was 41.2 °C.

Reference: the array DNA melting data of Ke et al. (doi:10.1101/2024.01.08.574731)
